Common to all, as to format: functional
In one assay the test system is Moraxella bovis. The assay is described as follows: In vitro antibacterial activity against glucose nonfermenter Moraxella bovis P-7101. In a few lines:
(§1)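 Two-fold agar dilution MIC on Mueller-Hinton agar (pH 7.4), following the Japan Society of Chemotherapy MIC Committee method. Inoculum was about 10⁶ CFU, and growth was read after 20 h at 37 °C. MIC is reported in µg/mL.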

Assay [1] deals with Pseudomonas aeruginosa. The experiment in a line: In vitro antibacterial activity against Pseudomonas aeruginosa IFO 3445. In a few lines: as §1
The subject of the next assay is Streptococcus pyogenes. The experiment in a line: In vitro antibacterial activity against Streptococcus pyogenes A65. In a few lines: as §1
Assay [2] is filed under the species Mus musculus. The experiment in a line: Oral efficacy against Pseudomonas aeruginosa 12 on Systemic Infections in Mice. The essentials:
(§2)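 Groups of at least 10 male Std-ddY mice (20 ± 2 g) were infected ip, with S. pyogenes A65 at 3×10^7 cells or P. aeruginosa 12 at 4×10^3 cells. Compounds were suspended in 0.2% sodium carboxymethylcellulose and given orally at 0 and 6 h postinfection. The result is reported as ED50 in mg/kg.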

For assay [3], the system named is Escherichia coli. The assay is described as follows: In vitro antibacterial activity against Escherichia coli P-5101. The essentials:
as §1

Assay [4] relates to Staphylococcus aureus. The experiment in a line: In vitro antibacterial activity against Staphylococcus aureus 50774. In a few lines:
as §1

The test system of assay [5] is Staphylococcus aureus. The experiment in a line: In vitro antibacterial activity against Staphylococcus aureus 209P JC-1. The essentials:
as §1

The next assay relates to Enterobacter cloacae. The assay is described as follows: In vitro antibacterial activity against Enterobacter cloacae 963.
The subject of another assay is Klebsiella pneumoniae. The experiment in a line: In vitro antibacterial activity against Klebsiella pneumoniae 13. In a few lines:
as §1

The next assay deals with Enterococcus faecalis. The assay is described as follows: In vitro antibacterial activity against Streptococcus faecalis 2473. In a few lines: as §1
The species named for assay [6] is Mus musculus. The assay is described as follows: Oral efficacy against Streptococcus pyogenes A65 on Systemic Infections in Mice. The essentials:
as §2

Assay [7] relates to Serratia marcescens. The experiment in a line: In vitro antibacterial activity against Serratia marcescence S-9. In a few lines:
as §1

The test system of assay [8] is Pseudomonas aeruginosa. The experiment in a line: In vitro antibacterial activity against Pseudomonas aeruginosa 12. In a few lines:
as §1

Assay [9] deals with Staphylococcus epidermidis. The experiment in a line: In vitro antibacterial activity against Streptococcus epidermis 8. In a few lines:
as §1

Assay [10] relates to Escherichia coli. The experiment in a line: In vitro antibacterial activity against Escherichia coli NIHJ JC-2. In a few lines:
as §1

For assay [11], the system named is Serratia marcescens. The assay is described as follows: In vitro antibacterial activity against Serratia marcescens S-9. In a few lines:
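MIC (µg/mL) by 2-fold agar dilution on Mueller-Hinton agar (pH 7.4), following the Japan Society of Chemotherapy MIC Committee method. Inoculum of about 10⁶ CFU. Growth was read after 20 h at 37 °C.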

The test system of assay [12] is Serratia marcescens. The assay is described as follows: In vitro antibacterial activity against Serratia marcescene S-9. The essentials:
as §1

Converted amounts (≈) assume the structure as drawn.

In the case of `C[C@@H]1CN(c2c(F)c(N)c3c(=O)c(C(=O)O)cn(C4CC4)c3c2F)C[C@H](C)N1C`, the MIC was 0.78 µg/mL (≈ 1.92 µM) against Moraxella bovis; 0.78 µg/mL (≈ 1.92 µM) against Pseudomonas aeruginosa [1]; 0.39 µg/mL (≈ 0.96 µM) in the assay on Streptococcus pyogenes; 0.0125 µg/mL (≈ 0.0308 µM) in the assay on Escherichia coli [3]; 0.025 µg/mL (≈ 0.0615 µM) with Staphylococcus aureus [4]; 0.05 µg/mL (≈ 0.123 µM) in the assay on Staphylococcus aureus [5]. Moreover, the minimum inhibitory concentration (MIC) against Enterobacter cloacae was determined as 0.05 µg/mL (≈ 0.123 µM); against Klebsiella pneumoniae, 0.1 µg/mL (≈ 0.246 µM); with Enterococcus faecalis, 0.39 µg/mL (≈ 0.96 µM); against Serratia marcescens [7], 0.2 µg/mL (≈ 0.492 µM); in the assay with Pseudomonas aeruginosa [8], 0.39 µg/mL (≈ 0.96 µM); in [9], 0.05 µg/mL (≈ 0.123 µM). This molecule displayed a minimal inhibitory concentration (MIC) against Escherichia coli [10] of 0.025 µg/mL (≈ 0.0615 µM). In addition, the figures for the ED50 in the assay listed under Mus musculus [2] and in the assay filed under Mus musculus [6] were 2.21 mg/kg and 5.64 mg/kg, respectively.
`CC1CN(c2c(F)c(Cl)c3c(=O)c(C(=O)O)cn(C4CC4)c3c2F)CCN1` (centres undefined): the MIC stood at 1.56 µg/mL (≈ 3.92 µM) in the assay on Moraxella bovis; 0.78 µg/mL (≈ 1.96 µM) against Pseudomonas aeruginosa [1]; 0.78 µg/mL (≈ 1.96 µM) in the assay on Streptococcus pyogenes; 0.0125 µg/mL (≈ 0.0314 µM) with Escherichia coli [3]; 0.1 µg/mL (≈ 0.251 µM) with Staphylococcus aureus [4]; 0.1 µg/mL (≈ 0.251 µM) against Staphylococcus aureus [5]. For the same molecule, the MIC against Enterobacter cloacae stood at 0.05 µg/mL (≈ 0.126 µM); against Klebsiella pneumoniae, 0.05 µg/mL (≈ 0.126 µM); against Enterococcus faecalis, 0.78 µg/mL (≈ 1.96 µM); against Serratia marcescens [7], 0.2 µg/mL (≈ 0.503 µM); in the assay with Pseudomonas aeruginosa [8], 0.39 µg/mL (≈ 0.98 µM); in assay [9], 0.1 µg/mL (≈ 0.251 µM). In addition, the MIC with Escherichia coli [10] turned out to be 0.0125 µg/mL (≈ 0.0314 µM). Moreover, in the assay listed under Mus musculus [2], the 50% effect level (ED50) was put at a dose of 1.65 mg/kg.
`CN1CCN(c2c(F)c(N)c3c(=O)c(C(=O)O)cn(C4CC4)c3c2F)CC1`: the minimal inhibitory concentration (MIC) against Moraxella bovis stood at 0.39 µg/mL (≈ 1.03 µM); in the assay on Pseudomonas aeruginosa [1], 1.56 µg/mL (≈ 4.12 µM); in the assay on Streptococcus pyogenes, 0.39 µg/mL (≈ 1.03 µM); in the assay on Escherichia coli [3], 0.0125 µg/mL (≈ 0.033 µM); in the assay with Staphylococcus aureus [4], 0.05 µg/mL (≈ 0.132 µM); against Staphylococcus aureus [5], 0.1 µg/mL (≈ 0.264 µM). For the same molecule, the minimum inhibitory concentration (MIC) against Enterobacter cloacae was found to be 0.025 µg/mL (≈ 0.0661 µM); against Klebsiella pneumoniae, 0.05 µg/mL (≈ 0.132 µM); in the assay with Enterococcus faecalis, 0.78 µg/mL (≈ 2.06 µM); in the assay on Serratia marcescens [11], 0.1 µg/mL (≈ 0.264 µM); in the assay with Pseudomonas aeruginosa [8], 0.2 µg/mL (≈ 0.529 µM); in [9], 0.05 µg/mL (≈ 0.132 µM). The same molecule showed an MIC against Escherichia coli [10] of 0.0125 µg/mL (≈ 0.033 µM). Besides, the results for the median effective dose (ED50) in the assay filed under Mus musculus [2] and in the assay listed under Mus musculus [6] were 2.18 mg/kg and 22.9 mg/kg, respectively.
As for `CC1CN(c2c(F)c(F)c3c(=O)c(C(=O)O)cn(C4CC4)c3c2F)CCN1` (centres undefined), the minimal inhibitory concentration (MIC) was determined as 1.56 µg/mL (≈ 4.09 µM) in the assay on Moraxella bovis; 0.78 µg/mL (≈ 2.05 µM) with Pseudomonas aeruginosa [1]; 1.56 µg/mL (≈ 4.09 µM) with Streptococcus pyogenes; 0.0063 µg/mL (≈ 0.0165 µM) with Escherichia coli [3]; 0.2 µg/mL (≈ 0.524 µM) against Staphylococcus aureus [4]; 0.2 µg/mL (≈ 0.524 µM) against Serratia marcescens [12]. Also, the MIC came out at 0.2 µg/mL (≈ 0.524 µM) in the assay with Staphylococcus aureus [5]; 0.025 µg/mL (≈ 0.0656 µM) in the assay with Enterobacter cloacae; 0.05 µg/mL (≈ 0.131 µM) in the assay with Klebsiella pneumoniae; 3.13 µg/mL (≈ 8.21 µM) in the assay on Enterococcus faecalis; 0.78 µg/mL (≈ 2.05 µM) in the assay on Pseudomonas aeruginosa [8]; 0.2 µg/mL (≈ 0.524 µM) in assay [9]. In the assay with Escherichia coli [10], this molecule registered a minimum inhibitory concentration (MIC) of 0.0125 µg/mL (≈ 0.0328 µM). Further, the ED50 came to 2.46 mg/kg in the assay filed under Mus musculus [2] and 17.3 mg/kg in the assay listed under Mus musculus [6].
`CN1CCN(c2c(F)cc3c(=O)c(C(=O)O)cn(C4CC4)c3c2F)CC1`: the minimal inhibitory concentration (MIC) in the assay with Moraxella bovis was determined as 0.78 µg/mL (≈ 2.15 µM); against Pseudomonas aeruginosa [1], 0.78 µg/mL (≈ 2.15 µM); in the assay with Streptococcus pyogenes it was 0.39 µg/mL (≈ 1.07 µM); with Escherichia coli [3] it was 0.0125 µg/mL (≈ 0.0344 µM); with Staphylococcus aureus [4], 0.1 µg/mL (≈ 0.275 µM); against Staphylococcus aureus [5], 0.2 µg/mL (≈ 0.55 µM). For the same molecule, the minimal inhibitory concentration (MIC) was determined as 0.05 µg/mL (≈ 0.138 µM) against Enterobacter cloacae; 0.05 µg/mL (≈ 0.138 µM) against Klebsiella pneumoniae; 0.78 µg/mL (≈ 2.15 µM) in the assay on Enterococcus faecalis; 0.1 µg/mL (≈ 0.275 µM) against Serratia marcescens [11]; 0.39 µg/mL (≈ 1.07 µM) against Pseudomonas aeruginosa [8]; 0.1 µg/mL (≈ 0.275 µM) in [9]. Besides, in the assay on Escherichia coli [10], 0.025 µg/mL (≈ 0.0688 µM) was the least that counted as inhibitory (MIC). The ED50 was 2.18 mg/kg in the assay listed under Mus musculus [2] and 8.84 mg/kg in the assay listed under Mus musculus [6].
On to `C[C@@H]1CN(c2c(F)c(N)c3c(=O)c(C(=O)O)cn(C4CC4)c3c2F)C[C@@H](C)N1` (relative stereo), for which the MIC in the assay on Moraxella bovis amounted to 0.78 µg/mL (≈ 1.99 µM); with Pseudomonas aeruginosa [1], 0.78 µg/mL (≈ 1.99 µM); in the assay on Streptococcus pyogenes, 0.39 µg/mL (≈ 0.994 µM); in the assay on Escherichia coli [3], 0.0125 µg/mL (≈ 0.0319 µM); against Staphylococcus aureus [4], 0.025 µg/mL (≈ 0.0637 µM); in the assay on Staphylococcus aureus [5] it was 0.025 µg/mL (≈ 0.0637 µM). Further, the MIC was 0.1 µg/mL (≈ 0.255 µM) in the assay with Enterobacter cloacae; 0.1 µg/mL (≈ 0.255 µM) against Klebsiella pneumoniae; 0.39 µg/mL (≈ 0.994 µM) against Enterococcus faecalis; 0.39 µg/mL (≈ 0.994 µM) against Serratia marcescens [7]; 0.78 µg/mL (≈ 1.99 µM) with Pseudomonas aeruginosa [8]; 0.0125 µg/mL (≈ 0.0319 µM) in assay [9]. The same molecule came in with an MIC in the assay on Escherichia coli [10] of 0.0125 µg/mL (≈ 0.0319 µM). Besides, the median effective dose (ED50) in the assay filed under Mus musculus [2] worked out at 6.33 mg/kg; in the assay filed under Mus musculus [6], 7.38 mg/kg.
As for `C[C@@H]1CN(c2c(F)c(N)c3c(=O)c(C(=O)O)cn(C4CC4)c3c2F)C[C@H](C)N1` [SPARFLOXACIN], the MIC against Moraxella bovis worked out at 0.39 µg/mL (≈ 0.994 µM); in the assay with Pseudomonas aeruginosa [1], 0.39 µg/mL (≈ 0.994 µM); against Streptococcus pyogenes it was 0.39 µg/mL (≈ 0.994 µM); in the assay with Escherichia coli [3], 0.0125 µg/mL (≈ 0.0319 µM); in the assay on Staphylococcus aureus [4], 0.05 µg/mL (≈ 0.127 µM); in the assay on Staphylococcus aureus [5], 0.05 µg/mL (≈ 0.127 µM). The MIC came to 0.05 µg/mL (≈ 0.127 µM) against Enterobacter cloacae; 0.05 µg/mL (≈ 0.127 µM) against Klebsiella pneumoniae; 0.78 µg/mL (≈ 1.99 µM) against Enterococcus faecalis; 0.2 µg/mL (≈ 0.51 µM) against Serratia marcescens [7]; 0.39 µg/mL (≈ 0.994 µM) in the assay with Pseudomonas aeruginosa [8]; 0.05 µg/mL (≈ 0.127 µM) in [9]. Further, the minimum inhibitory concentration (MIC) in the assay with Escherichia coli [10] came to 0.0125 µg/mL (≈ 0.0319 µM). For the same molecule, the ED50 in the assay filed under Mus musculus [2] turned out to be 1.57 mg/kg; in the assay filed under Mus musculus [6] it was 3.36 mg/kg.

For orientation: MIC means the least concentration at which growth counts as inhibited. For orientation: ED50 means the dose at which the effect has come halfway, by size or by number of responders.

The values are drawn from ChEMBL document CHEMBL1124792, “Synthesis and structure-activity relationships of 5-substituted 6,8-difluoroquinolones, including sparfloxacin, a new quinolone antibacterial agent with improved potency” (1990).
